According to ChEMBL document CHEMBL1132614, “Novel inhibitors of carboxypeptidase G2 (CPG2): potential use in antibody-directed enzyme prodrug therapy” (J Med Chem, 1999):

Tests used:
LS174T [1] = test: The compound was evaluated for the cytotoxicity towards LS174T cells.; type: functional, cell-based; conditions: Homo sapiens
Summary of the method: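 LS174T human colon adenocarcinoma cells (CEA-expressing) exposed to graded inhibitor, 0.01–500 μM in medium, for 1 h at 37 °C. Cells were washed once, grown a further 6 days, and survival was read by SRB assay to give IC50.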

LS174T [2] = test: Cytotoxicity in conjugate with F(ab')2-A5B7-CPG2 and 2-(4-Methoxy-phenylsulphanylcarbonylamino)-pentanedioic acid at a concentration of 50 uM against LS174T cells.; type: functional, cell-based; conditions: Homo sapiens
Summary of the method: (§1)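 LS174T human colon adenocarcinoma cells (CEA-expressing) were exposed to F(ab')2-A5B7-CPG2 conjugate (3.32 μg/mL, 0.505 U/mL) for 1 h at 37 °C and washed twice to remove unbound conjugate. They were then exposed for 1 h at 37 °C to graded prodrug plus the stated fixed CPG2 inhibitor level (25 or 50 μM). After a wash, cells grew 6 days; survival was measured by SRB assay.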

LS174T [3] = test: Cytotoxicity in conjugate with F(ab')2-A5B7-CPG2 and 2-(4-Methoxy-phenylsulphanylcarbonylamino)-pentanedioic acid at a concentration of 25 uM against LS174T cells.; type: functional, cell-based; conditions: Homo sapiens; summary of the method: as §1
LS174T [4] = test: Cytotoxicity in conjugate with 2-(4-Methoxy-phenylsulphanylcarbonylamino)-pentanedioic acid at a concentration of 50 micuM against LS174T cells.; type: functional, cell-based; conditions: Homo sapiens
LS174T [5] = test: The compound was evaluated for the cytotoxicity with the compound alone against LS174T cells.; type: functional, cell-based; conditions: Homo sapiens
Summary of the method: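 LS174T cells were exposed to graded compound alone (0.01–500 μM in medium) for 1 h at 37 °C, with no conjugate. Cells were washed once with medium and cultured a further 6 days. Survival was measured by sulforhodamine B (SRB) assay.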

LS174T [6] = test: The compound was evaluated for the cytotoxicity in conjugate with F(ab')2-A5B7-CPG2 against LS174T cells.; type: functional, cell-based; conditions: Homo sapiens
Summary of the method: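 They then received graded prodrug (0.01–500 μM in medium) for 1 h at 37 °C to generate the phenol mustard in situ. After a wash and a further 6 days, survival was measured by SRB assay.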

[7] = The compound was evaluated for the apparent Vmax through Lineweaver-Burke Plots of MTX turnover by CPG2 at a concentration of 1 (uM).; type: ADME
Summary of the method: (§2)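 CPG2 (10 μL of 28.66 μg/mL stock) in a 1-mL cuvette; reaction started with 990 μL methotrexate (3.077–70 μM) alone or with inhibitor at fixed 0.5 or 1.0 μM (final). Buffer was 0.1 M Tris-HCl pH 7.3, 0.1 mM ZnCl2, 37 °C. A320 decrease over 0–60 s gave initial velocities; apparent Vmax came from Lineweaver–Burk plots.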

[8] = The compound was evaluated for the apparent Vmax through Lineweaver-Burke Plot of MTX turnover by CPG2 at a concentration of 0.5 (uM).; type: ADME; summary of the method: as §2
[9] = The compound was evaluated for the apparent Vmax through Lineweaver-Burke Plots of MTX turnover by CPG2 at a concentration of 0 (uM).; type: ADME; summary of the method: as §2

## Cc1ccc(SC(=O)NC(CCC(=O)O)C(=O)O)cc1 (stereo not given)
LS174T [1]
  IC50: > 500 µM

## O=C(O)CCC(NC(=O)Oc1ccc(N(CCCl)CCCl)cc1)C(=O)O (stereo not given)
LS174T [2]
  IC50: 16.2 µM
LS174T [3]
  IC50: 3.3 µM
LS174T [4]
  IC50: 24 µM
LS174T [5]
  IC50: 23.2 µM
LS174T [6]
  IC50: 0.8 µM

## COc1cccc(SC(=O)NC(CCC(=O)O)C(=O)O)c1 (stereo not given)
LS174T [1]
  IC50: > 500 µM

## Cc1cccc(SC(=O)NC(CCC(=O)O)C(=O)O)c1 (stereo not given)
LS174T [1]
  IC50: > 500 µM

## Nc1ccc(SC(=O)NC(CCC(=O)O)C(=O)O)cc1 (stereo not given)
LS174T [1]
  IC50: 416 µM

## COc1ccc(SC(=O)N[C@@H](CCC(=O)O)C(=O)O)cc1
LS174T [1]
  IC50: > 500 µM

## COc1ccc(SC(=O)N[C@H](CCC(=O)O)C(=O)O)cc1
[7]
  Vmax: 42.3 µM/min
[8]
  Vmax: 47.7 µM/min
[9]
  Vmax: 80 µM/min
LS174T [1]
  IC50: > 500 µM

## Nc1cccc(SC(=O)NC(CCC(=O)O)C(=O)O)c1 (stereo not given)
LS174T [1]
  IC50: > 500 µM
